ChEMBL document CHEMBL3797160, “Discovery of novel diaryl urea derivatives bearing a triazole moiety as potential antitumor agents” (Eur J Med Chem, 2016)

System: HT-29
Assay: Antiproliferative activity against human HT-29 cells after 72 hrs by MTT assay
Format: functional, cell-based
Conditions: HT-29, 72 h
Procedure, shortened: (§1)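 MTT assay. Cells grown in MEM with 10% FBS. About 4 × 10³ cells per well were plated and left 24 h at 37 °C in 5% CO₂. Compounds were then added for a further 72 h. MTT was added to a final 5 µg/mL for 4 h at 37 °C. Formazan was dissolved in DMSO and read at 492 nm against a 630 nm reference. Each line was tested three times, and IC50 is the average of at least three determinations.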

Row | Structure (SMILES) | IC50 [µM]
1 | CN(C)CCCn1cnnc1-c1cc(Oc2ccc(NC(=O)Nc3ccc(F)c(Cl)c3)cc2F)ccn1 | 0.89
2 | O=C(Nc1ccc(Oc2ccnc(-c3nncn3C3CC3)c2)c(F)c1)Nc1ccc(Cl)c(C(F)(F)F)c1 | 10.9
3 | Cn1cnnc1-c1cc(Oc2ccc(NC(=O)Nc3ccc(Cl)c(C(F)(F)F)c3)cc2F)ccn1 | 2.57
4 | CCN(CC)CCn1cnnc1-c1cc(Oc2ccc(NC(=O)Nc3ccc(F)c(F)c3)cc2F)ccn1 | 1.24
5 | CCN(CC)CCn1cnnc1-c1cc(Oc2ccc(NC(=O)Nc3cccc(C(F)(F)F)c3)cc2F)ccn1 | 0.63
6 | CN(C)CCCn1cnnc1-c1cc(Oc2ccc(NC(=O)Nc3ccc(Cl)cc3Cl)cc2F)ccn1 | 0.68
7 | CN(C)CCn1cnnc1-c1cc(Oc2ccc(NC(=O)Nc3ccc(Cl)c(C(F)(F)F)c3)cc2F)ccn1 | 0.88
8 | CN(C)CCCn1cnnc1-c1cc(Oc2ccc(NC(=O)Nc3ccccc3C(F)(F)F)cc2F)ccn1 | 3.13
9 | Cn1ncnc1-c1cc(Oc2ccc(NC(=O)Nc3cccc(C(F)(F)F)c3)cc2F)ccn1 | > 50
10 | CN(C)CCCn1cnnc1-c1cc(Oc2ccc(NC(=O)Nc3ccc(Cl)c(C(F)(F)F)c3)cc2F)ccn1 | 1.4
11 | CN(C)CCn1cnnc1-c1cc(Oc2ccc(NC(=O)Nc3ccc(Cl)cc3Cl)cc2F)ccn1 | 1.89
12 | CN(C)CCCn1cnnc1-c1cc(Oc2ccc(NC(=O)Nc3ccc(F)c(F)c3)cc2F)ccn1 | 1.21
13 | O=C(Nc1ccc(Oc2ccnc(-c3nncn3CCCN3CCOCC3)c2)c(F)c1)Nc1ccc(F)c(Cl)c1 | 16.2
14 | O=C(Nc1ccc(Oc2ccnc(-c3nncn3CCCN3CCOCC3)c2)c(F)c1)Nc1ccccc1C(F)(F)F | 15.7

System: not listed separately
Assay: Antiproliferative activity against human H460 cells after 72 hrs by MTT assay
Format: functional, cell-based
Conditions: NCI-H460, 72 h
Procedure, shortened: as §1

Row | Structure (SMILES) | IC50 [µM]
15 | CN(C)CCCn1cnnc1-c1cc(Oc2ccc(NC(=O)Nc3ccc(F)c(Cl)c3)cc2F)ccn1 | 1.27
16 | O=C(Nc1ccc(Oc2ccnc(-c3nncn3C3CC3)c2)c(F)c1)Nc1ccc(Cl)c(C(F)(F)F)c1 | > 50
17 | Cn1cnnc1-c1cc(Oc2ccc(NC(=O)Nc3ccc(Cl)c(C(F)(F)F)c3)cc2F)ccn1 | 2.31
18 | CCN(CC)CCn1cnnc1-c1cc(Oc2ccc(NC(=O)Nc3ccc(F)c(F)c3)cc2F)ccn1 | 14.8
19 | CCN(CC)CCn1cnnc1-c1cc(Oc2ccc(NC(=O)Nc3cccc(C(F)(F)F)c3)cc2F)ccn1 | 9.87
20 | CN(C)CCCn1cnnc1-c1cc(Oc2ccc(NC(=O)Nc3ccc(Cl)cc3Cl)cc2F)ccn1 | 3.68
21 | CN(C)CCn1cnnc1-c1cc(Oc2ccc(NC(=O)Nc3ccc(Cl)c(C(F)(F)F)c3)cc2F)ccn1 | 1.15
22 | CN(C)CCCn1cnnc1-c1cc(Oc2ccc(NC(=O)Nc3ccccc3C(F)(F)F)cc2F)ccn1 | 10.9
23 | Cn1ncnc1-c1cc(Oc2ccc(NC(=O)Nc3cccc(C(F)(F)F)c3)cc2F)ccn1 | 11.6
24 | CN(C)CCCn1cnnc1-c1cc(Oc2ccc(NC(=O)Nc3ccc(Cl)c(C(F)(F)F)c3)cc2F)ccn1 | 1.68
25 | CN(C)CCn1cnnc1-c1cc(Oc2ccc(NC(=O)Nc3ccc(Cl)cc3Cl)cc2F)ccn1 | 4.35
26 | CN(C)CCCn1cnnc1-c1cc(Oc2ccc(NC(=O)Nc3ccc(F)c(F)c3)cc2F)ccn1 | 1.08
27 | O=C(Nc1ccc(Oc2ccnc(-c3nncn3CCCN3CCOCC3)c2)c(F)c1)Nc1ccc(F)c(Cl)c1 | 16.2

System: MDA-MB-231
Assay: Antiproliferative activity against human MDA-MB-231 cells after 72 hrs by MTT assay
Format: functional, cell-based
Conditions: MDA-MB-231, 72 h
Procedure, shortened: as §1

Row | Structure (SMILES) | IC50 [µM]
28 | CN(C)CCCn1cnnc1-c1cc(Oc2ccc(NC(=O)Nc3ccc(F)c(Cl)c3)cc2F)ccn1 | 14.2
29 | O=C(Nc1ccc(Oc2ccnc(-c3nncn3C3CC3)c2)c(F)c1)Nc1ccc(Cl)c(C(F)(F)F)c1 | > 50
30 | Cn1cnnc1-c1cc(Oc2ccc(NC(=O)Nc3ccc(Cl)c(C(F)(F)F)c3)cc2F)ccn1 | 5.32
31 | CCN(CC)CCn1cnnc1-c1cc(Oc2ccc(NC(=O)Nc3ccc(F)c(F)c3)cc2F)ccn1 | 41.3
32 | CCN(CC)CCn1cnnc1-c1cc(Oc2ccc(NC(=O)Nc3cccc(C(F)(F)F)c3)cc2F)ccn1 | 0.72
33 | CN(C)CCCn1cnnc1-c1cc(Oc2ccc(NC(=O)Nc3ccc(Cl)cc3Cl)cc2F)ccn1 | 7.49
34 | CN(C)CCn1cnnc1-c1cc(Oc2ccc(NC(=O)Nc3ccc(Cl)c(C(F)(F)F)c3)cc2F)ccn1 | 1.07
35 | CN(C)CCCn1cnnc1-c1cc(Oc2ccc(NC(=O)Nc3ccccc3C(F)(F)F)cc2F)ccn1 | 40.5
36 | Cn1ncnc1-c1cc(Oc2ccc(NC(=O)Nc3cccc(C(F)(F)F)c3)cc2F)ccn1 | 9.68
37 | CN(C)CCCn1cnnc1-c1cc(Oc2ccc(NC(=O)Nc3ccc(Cl)c(C(F)(F)F)c3)cc2F)ccn1 | 7.88
38 | CN(C)CCn1cnnc1-c1cc(Oc2ccc(NC(=O)Nc3ccc(Cl)cc3Cl)cc2F)ccn1 | 7.96
39 | CN(C)CCCn1cnnc1-c1cc(Oc2ccc(NC(=O)Nc3ccc(F)c(F)c3)cc2F)ccn1 | 25.2
40 | O=C(Nc1ccc(Oc2ccnc(-c3nncn3CCCN3CCOCC3)c2)c(F)c1)Nc1ccc(F)c(Cl)c1 | > 50

System: not listed separately
Assay: Cytotoxicity against human WI38 cells after 72 hrs by MTT assay
Format: cell-based
Conditions: WI-38, 72 h
Procedure, shortened: as §1

Row | Structure (SMILES) | IC50 [µM]
41 | CN(C)CCCn1cnnc1-c1cc(Oc2ccc(NC(=O)Nc3ccc(F)c(Cl)c3)cc2F)ccn1 | 5.37
42 | Cn1cnnc1-c1cc(Oc2ccc(NC(=O)Nc3ccc(Cl)c(C(F)(F)F)c3)cc2F)ccn1 | 9.85
43 | CCN(CC)CCn1cnnc1-c1cc(Oc2ccc(NC(=O)Nc3ccc(F)c(F)c3)cc2F)ccn1 | > 50
44 | CCN(CC)CCn1cnnc1-c1cc(Oc2ccc(NC(=O)Nc3cccc(C(F)(F)F)c3)cc2F)ccn1 | 6.92
45 | CN(C)CCCn1cnnc1-c1cc(Oc2ccc(NC(=O)Nc3ccc(Cl)cc3Cl)cc2F)ccn1 | 3.26
46 | CN(C)CCn1cnnc1-c1cc(Oc2ccc(NC(=O)Nc3ccc(Cl)c(C(F)(F)F)c3)cc2F)ccn1 | 3.76
47 | CN(C)CCCn1cnnc1-c1cc(Oc2ccc(NC(=O)Nc3ccccc3C(F)(F)F)cc2F)ccn1 | 28.6
48 | Cn1ncnc1-c1cc(Oc2ccc(NC(=O)Nc3cccc(C(F)(F)F)c3)cc2F)ccn1 | 22.4
49 | CN(C)CCCn1cnnc1-c1cc(Oc2ccc(NC(=O)Nc3ccc(Cl)c(C(F)(F)F)c3)cc2F)ccn1 | 7.91
50 | CN(C)CCn1cnnc1-c1cc(Oc2ccc(NC(=O)Nc3ccc(Cl)cc3Cl)cc2F)ccn1 | 10.4
51 | CN(C)CCCn1cnnc1-c1cc(Oc2ccc(NC(=O)Nc3ccc(F)c(F)c3)cc2F)ccn1 | 15.3

Molecular target: Mast/stem cell growth factor receptor Kit (Homo sapiens) (UniProt P10721)
Sequence (P10721 whole entry): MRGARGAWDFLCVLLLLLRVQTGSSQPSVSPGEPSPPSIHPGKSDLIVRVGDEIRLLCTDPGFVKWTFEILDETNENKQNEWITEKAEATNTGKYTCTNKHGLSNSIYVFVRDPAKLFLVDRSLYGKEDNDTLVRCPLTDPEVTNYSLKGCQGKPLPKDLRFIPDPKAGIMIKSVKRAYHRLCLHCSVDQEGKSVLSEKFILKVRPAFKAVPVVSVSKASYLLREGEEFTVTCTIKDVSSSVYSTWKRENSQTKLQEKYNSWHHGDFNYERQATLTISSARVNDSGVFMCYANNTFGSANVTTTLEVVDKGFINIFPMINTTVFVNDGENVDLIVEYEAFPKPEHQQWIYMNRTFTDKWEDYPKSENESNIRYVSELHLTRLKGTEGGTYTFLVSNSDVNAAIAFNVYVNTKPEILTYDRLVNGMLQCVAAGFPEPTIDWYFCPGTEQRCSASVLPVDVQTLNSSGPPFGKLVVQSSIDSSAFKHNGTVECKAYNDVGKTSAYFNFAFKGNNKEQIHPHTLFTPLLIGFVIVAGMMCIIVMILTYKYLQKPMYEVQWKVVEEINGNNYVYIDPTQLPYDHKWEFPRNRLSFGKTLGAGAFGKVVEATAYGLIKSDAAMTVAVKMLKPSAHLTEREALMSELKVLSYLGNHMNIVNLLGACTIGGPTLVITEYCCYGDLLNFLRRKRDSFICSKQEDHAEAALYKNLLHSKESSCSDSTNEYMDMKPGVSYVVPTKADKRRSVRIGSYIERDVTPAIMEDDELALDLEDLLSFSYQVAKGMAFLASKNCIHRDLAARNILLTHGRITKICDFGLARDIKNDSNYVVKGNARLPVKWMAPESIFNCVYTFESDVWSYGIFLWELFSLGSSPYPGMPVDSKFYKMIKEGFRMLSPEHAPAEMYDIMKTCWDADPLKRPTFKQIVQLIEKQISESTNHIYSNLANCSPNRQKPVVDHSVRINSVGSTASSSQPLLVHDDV
Assay: Inhibition of c-KIT (unknown origin) at 10 uM after 1 hr by mobility shift assay
Conditions: not given
Procedure, shortened: (§2)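 Mobility shift kinase assay. Compounds were diluted in DMSO and then in kinase buffer, and tested in duplicate wells with enzyme and peptide substrate. Incubation was 1 h at 28 °C before stop buffer was added.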

Row | Structure (SMILES) | inhibition [%]
52 | CN(C)CCCn1cnnc1-c1cc(Oc2ccc(NC(=O)Nc3ccc(F)c(Cl)c3)cc2F)ccn1 | 71
53 | CCN(CC)CCn1cnnc1-c1cc(Oc2ccc(NC(=O)Nc3ccc(F)c(F)c3)cc2F)ccn1 | 27.7
54 | CCN(CC)CCn1cnnc1-c1cc(Oc2ccc(NC(=O)Nc3cccc(C(F)(F)F)c3)cc2F)ccn1 | 66.5
55 | CN(C)CCn1cnnc1-c1cc(Oc2ccc(NC(=O)Nc3ccc(Cl)c(C(F)(F)F)c3)cc2F)ccn1 | 70.4
56 | CN(C)CCCn1cnnc1-c1cc(Oc2ccc(NC(=O)Nc3ccc(Cl)c(C(F)(F)F)c3)cc2F)ccn1 | 69.9
57 | CN(C)CCCn1cnnc1-c1cc(Oc2ccc(NC(=O)Nc3ccc(F)c(F)c3)cc2F)ccn1 | 63.1

Molecular target: Proto-oncogene tyrosine-protein kinase receptor Ret (Homo sapiens) (UniProt P07949)
Sequence (P07949 whole entry): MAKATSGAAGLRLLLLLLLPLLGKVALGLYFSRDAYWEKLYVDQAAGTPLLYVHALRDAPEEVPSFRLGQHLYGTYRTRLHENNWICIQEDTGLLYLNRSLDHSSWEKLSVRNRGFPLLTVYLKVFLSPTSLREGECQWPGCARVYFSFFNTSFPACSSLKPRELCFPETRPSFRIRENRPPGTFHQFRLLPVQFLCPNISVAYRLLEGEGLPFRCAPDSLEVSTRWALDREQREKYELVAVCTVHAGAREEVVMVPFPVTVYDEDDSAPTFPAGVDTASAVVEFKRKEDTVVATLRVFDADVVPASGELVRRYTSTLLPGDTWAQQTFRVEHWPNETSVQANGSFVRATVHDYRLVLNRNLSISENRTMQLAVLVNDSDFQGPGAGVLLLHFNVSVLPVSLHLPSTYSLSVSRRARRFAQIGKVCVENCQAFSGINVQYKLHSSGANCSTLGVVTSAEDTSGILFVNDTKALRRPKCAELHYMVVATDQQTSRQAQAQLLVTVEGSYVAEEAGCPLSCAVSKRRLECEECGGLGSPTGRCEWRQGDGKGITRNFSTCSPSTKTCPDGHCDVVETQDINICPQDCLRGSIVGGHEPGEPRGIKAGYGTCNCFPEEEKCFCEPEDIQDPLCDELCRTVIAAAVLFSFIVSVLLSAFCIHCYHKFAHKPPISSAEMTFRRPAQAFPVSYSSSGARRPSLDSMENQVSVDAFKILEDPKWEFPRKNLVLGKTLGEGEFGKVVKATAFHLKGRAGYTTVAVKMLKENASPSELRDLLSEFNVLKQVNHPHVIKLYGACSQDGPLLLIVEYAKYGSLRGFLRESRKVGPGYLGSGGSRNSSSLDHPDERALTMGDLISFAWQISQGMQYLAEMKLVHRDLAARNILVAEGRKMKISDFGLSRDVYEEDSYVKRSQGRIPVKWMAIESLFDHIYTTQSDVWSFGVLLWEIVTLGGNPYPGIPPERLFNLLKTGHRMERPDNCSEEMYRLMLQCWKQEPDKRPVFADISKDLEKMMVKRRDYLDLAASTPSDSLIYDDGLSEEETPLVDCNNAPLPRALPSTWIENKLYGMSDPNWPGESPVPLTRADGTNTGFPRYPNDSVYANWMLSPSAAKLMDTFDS
Assay: Inhibition of RET (unknown origin) at 10 uM after 1 hr by mobility shift assay
Conditions: not given
Procedure, shortened: as §2

Row | Structure (SMILES) | inhibition [%]
58 | CN(C)CCCn1cnnc1-c1cc(Oc2ccc(NC(=O)Nc3ccc(F)c(Cl)c3)cc2F)ccn1 | 45.5
59 | CCN(CC)CCn1cnnc1-c1cc(Oc2ccc(NC(=O)Nc3ccc(F)c(F)c3)cc2F)ccn1 | 7.1
60 | CCN(CC)CCn1cnnc1-c1cc(Oc2ccc(NC(=O)Nc3cccc(C(F)(F)F)c3)cc2F)ccn1 | 72.1
61 | CN(C)CCn1cnnc1-c1cc(Oc2ccc(NC(=O)Nc3ccc(Cl)c(C(F)(F)F)c3)cc2F)ccn1 | 74.1
62 | CN(C)CCCn1cnnc1-c1cc(Oc2ccc(NC(=O)Nc3ccc(Cl)c(C(F)(F)F)c3)cc2F)ccn1 | 79.3
63 | CN(C)CCCn1cnnc1-c1cc(Oc2ccc(NC(=O)Nc3ccc(F)c(F)c3)cc2F)ccn1 | 30.9

Molecular target: Receptor-type tyrosine-protein kinase FLT3 (Homo sapiens) (UniProt P36888)
Sequence (P36888 whole entry): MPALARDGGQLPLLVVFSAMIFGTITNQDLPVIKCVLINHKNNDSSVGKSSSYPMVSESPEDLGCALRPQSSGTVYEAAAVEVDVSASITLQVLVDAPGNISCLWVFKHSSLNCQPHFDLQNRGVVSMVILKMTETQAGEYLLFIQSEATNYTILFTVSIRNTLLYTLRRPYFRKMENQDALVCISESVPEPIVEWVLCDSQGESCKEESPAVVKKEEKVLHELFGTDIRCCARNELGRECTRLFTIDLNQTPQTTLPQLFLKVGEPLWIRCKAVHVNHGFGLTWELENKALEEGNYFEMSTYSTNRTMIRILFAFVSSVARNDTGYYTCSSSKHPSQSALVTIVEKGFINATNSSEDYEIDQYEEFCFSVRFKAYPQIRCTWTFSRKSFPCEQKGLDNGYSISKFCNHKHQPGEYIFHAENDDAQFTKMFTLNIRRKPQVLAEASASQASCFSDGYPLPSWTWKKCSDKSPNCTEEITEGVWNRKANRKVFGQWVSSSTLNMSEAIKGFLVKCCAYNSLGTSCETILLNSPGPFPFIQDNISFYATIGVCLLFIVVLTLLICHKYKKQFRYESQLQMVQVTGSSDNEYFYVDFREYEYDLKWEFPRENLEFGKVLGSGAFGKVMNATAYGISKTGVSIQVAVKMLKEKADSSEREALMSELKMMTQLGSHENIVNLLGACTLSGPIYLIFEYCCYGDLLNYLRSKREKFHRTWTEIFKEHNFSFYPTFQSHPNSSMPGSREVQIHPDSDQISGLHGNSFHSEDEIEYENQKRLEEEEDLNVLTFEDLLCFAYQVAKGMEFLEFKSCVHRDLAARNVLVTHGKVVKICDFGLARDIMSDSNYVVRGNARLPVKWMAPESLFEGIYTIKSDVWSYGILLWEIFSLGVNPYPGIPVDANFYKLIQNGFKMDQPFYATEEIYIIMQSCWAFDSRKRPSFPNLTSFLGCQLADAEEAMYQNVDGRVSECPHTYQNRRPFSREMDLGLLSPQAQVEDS
Assay: Inhibition of FLT3 (unknown origin) at 10 uM after 1 hr by mobility shift assay
Conditions: not given
Procedure, shortened: as §2

Row | Structure (SMILES) | inhibition [%]
64 | CN(C)CCCn1cnnc1-c1cc(Oc2ccc(NC(=O)Nc3ccc(F)c(Cl)c3)cc2F)ccn1 | 72.1
65 | CCN(CC)CCn1cnnc1-c1cc(Oc2ccc(NC(=O)Nc3ccc(F)c(F)c3)cc2F)ccn1 | 39
66 | CCN(CC)CCn1cnnc1-c1cc(Oc2ccc(NC(=O)Nc3cccc(C(F)(F)F)c3)cc2F)ccn1 | 61
67 | CN(C)CCn1cnnc1-c1cc(Oc2ccc(NC(=O)Nc3ccc(Cl)c(C(F)(F)F)c3)cc2F)ccn1 | 66.3
68 | CN(C)CCCn1cnnc1-c1cc(Oc2ccc(NC(=O)Nc3ccc(Cl)c(C(F)(F)F)c3)cc2F)ccn1 | 86.9
69 | CN(C)CCCn1cnnc1-c1cc(Oc2ccc(NC(=O)Nc3ccc(F)c(F)c3)cc2F)ccn1 | 44.3

Molecular target: Vascular endothelial growth factor receptor 2 (Homo sapiens) (UniProt P35968);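 also: kinase activity read out by mobility shift assay after 1 h of incubation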
Sequence (P35968 whole entry): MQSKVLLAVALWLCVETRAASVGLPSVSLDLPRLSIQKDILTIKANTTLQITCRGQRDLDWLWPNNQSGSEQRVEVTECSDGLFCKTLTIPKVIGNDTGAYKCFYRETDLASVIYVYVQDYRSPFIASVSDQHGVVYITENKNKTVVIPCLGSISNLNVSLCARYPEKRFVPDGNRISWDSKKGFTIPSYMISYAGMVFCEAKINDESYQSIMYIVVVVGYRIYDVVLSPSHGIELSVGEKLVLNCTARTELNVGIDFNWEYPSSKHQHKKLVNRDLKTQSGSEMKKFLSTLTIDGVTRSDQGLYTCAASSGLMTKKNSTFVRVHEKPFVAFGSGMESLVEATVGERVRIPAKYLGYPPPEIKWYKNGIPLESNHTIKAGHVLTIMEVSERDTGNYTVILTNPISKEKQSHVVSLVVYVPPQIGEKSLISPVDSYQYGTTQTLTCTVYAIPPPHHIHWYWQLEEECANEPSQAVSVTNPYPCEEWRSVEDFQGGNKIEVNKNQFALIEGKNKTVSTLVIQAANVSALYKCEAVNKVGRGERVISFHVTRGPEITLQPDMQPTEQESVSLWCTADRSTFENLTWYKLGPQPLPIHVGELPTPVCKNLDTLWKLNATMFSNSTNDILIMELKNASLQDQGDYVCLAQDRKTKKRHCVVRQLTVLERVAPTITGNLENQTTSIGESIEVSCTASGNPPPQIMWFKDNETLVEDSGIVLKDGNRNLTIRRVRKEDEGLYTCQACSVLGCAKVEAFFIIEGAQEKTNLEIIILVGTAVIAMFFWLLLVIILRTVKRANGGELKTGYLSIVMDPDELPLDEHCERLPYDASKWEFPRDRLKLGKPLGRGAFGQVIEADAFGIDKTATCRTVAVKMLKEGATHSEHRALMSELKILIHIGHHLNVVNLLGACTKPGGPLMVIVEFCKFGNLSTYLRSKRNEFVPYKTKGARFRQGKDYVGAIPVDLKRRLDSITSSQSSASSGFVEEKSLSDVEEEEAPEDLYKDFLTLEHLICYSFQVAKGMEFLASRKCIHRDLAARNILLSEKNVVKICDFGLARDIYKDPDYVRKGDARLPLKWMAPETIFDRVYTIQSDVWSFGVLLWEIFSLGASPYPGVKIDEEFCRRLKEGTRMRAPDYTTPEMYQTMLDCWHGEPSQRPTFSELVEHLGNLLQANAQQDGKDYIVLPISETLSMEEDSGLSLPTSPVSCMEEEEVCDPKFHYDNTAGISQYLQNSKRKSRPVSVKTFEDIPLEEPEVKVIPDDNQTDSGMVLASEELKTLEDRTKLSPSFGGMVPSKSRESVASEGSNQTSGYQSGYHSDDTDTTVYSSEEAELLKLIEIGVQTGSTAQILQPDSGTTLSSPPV
Conditions: at 10 µM

Row | Structure (SMILES) | inhibition [%]
70 | CN(C)CCCn1cnnc1-c1cc(Oc2ccc(NC(=O)Nc3ccc(F)c(Cl)c3)cc2F)ccn1 | 35
71 | CCN(CC)CCn1cnnc1-c1cc(Oc2ccc(NC(=O)Nc3ccc(F)c(F)c3)cc2F)ccn1 | 0
72 | CCN(CC)CCn1cnnc1-c1cc(Oc2ccc(NC(=O)Nc3cccc(C(F)(F)F)c3)cc2F)ccn1 | 11.5
73 | CN(C)CCCn1cnnc1-c1cc(Oc2ccc(NC(=O)Nc3ccc(Cl)cc3Cl)cc2F)ccn1 | 11.3
74 | CN(C)CCn1cnnc1-c1cc(Oc2ccc(NC(=O)Nc3ccc(Cl)c(C(F)(F)F)c3)cc2F)ccn1 | 0
75 | CN(C)CCCn1cnnc1-c1cc(Oc2ccc(NC(=O)Nc3ccccc3C(F)(F)F)cc2F)ccn1 | 1.7
76 | CN(C)CCCn1cnnc1-c1cc(Oc2ccc(NC(=O)Nc3ccc(Cl)c(C(F)(F)F)c3)cc2F)ccn1 | 10.9
77 | CN(C)CCn1cnnc1-c1cc(Oc2ccc(NC(=O)Nc3ccc(Cl)cc3Cl)cc2F)ccn1 | 6
78 | CN(C)CCCn1cnnc1-c1cc(Oc2ccc(NC(=O)Nc3ccc(F)c(F)c3)cc2F)ccn1 | 20.3
